Assay outcomes deposited in PubChem BioAssay by several laboratories.
proKLK7 act = proKLK7 (human) activation, primary screen; 0.9% of 370,000 active; P49862; purified proKLK7, EDANS-DABCYL substrate fluorescence; 100% is mature enzyme control, 0% vehicle; activation, % at 7 µM;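 active means activation above the mean of all tested compounds plus 3 SD, computed per campaign excluding outliers beyond control limits, cut at about 13% in these data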
Tn7 DDE FP = DD(E)-Tn7 binding inhibition, primary FP screen; FP displacement of FITC-Tn7 peptide from fibrin DD(E); 0% = median of compound wells per plate; inhibition, % at 8.3 µM; 0.13% of 370,000 active;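 active means inhibition above the mean of compounds falling within the control limits plus 3 SD of them, cut at about 14% in these data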;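 further: 0% = plate median of compound wells and 100% = 10 µM Aha-Tn7 peptide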
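System: human fibrin DD(E); quantity: Fibrin-DD(E) at 2 µM final; also added: fluorescent Tn7 probe at 0.1 µM; compound dosing: single nominal test concentration of 8.3 µM per compound; schedule: 10 min preincubation, 3 h with tracer, room temperature; detection: fluorescence polarization of the labelled Tn7 tracer; repeats: one replicate per compound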
DDE Tn6 FP inh = DD(E)-Tn6 binding inhibition, primary FP screen | inhibition, % at 8.3 µM | Fibrin DD(E) TRITC-Tn6 fluorescence polarization displacement | 0.21% of 370,000 active | P02675;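 active means inhibition above a per-campaign cutoff: mean of compounds within control limits plus 3 SD, cut at about 15% in these data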;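 further: 0% = median of all compound wells on the plate and 100% = blocking peptide control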
NRP1-CendR mod = alters CendR peptide binding to human NRP-1 | 0.85% of 360,000 active | inhibition, % at 25 µM | FAM-RPARPAR peptide binding to NRP-1, fluorescence polarization | O14786 | AID 602438;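 active means inhibition or corrected inhibition above about 18%, plus a signal ratio from 0.5 to 1.5, limit read from the data, passing the limit was not always enough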
PLCb3 inh = PLC-beta3 (human) inhibition, primary screen | Q01970 | Purified PLC-beta3, fluorogenic substrate, fluorescence | inhibition, % at 12.2 µM | 0.18% of 370,000 active | AID 720704; in the data active means inhibition above about 11%;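 further: 0% = median of compound wells on plate and 100% = full blocker control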
PLCg1 inh = PLC-gamma1 (human) inhibition, primary screen; P19174; purified PLC-gamma1, fluorogenic substrate, fluorescence; inhibition, % at 12.2 µM; 0.84% of 370,000 active; AID 720700; in the data active means inhibition above about 9.5%
Target sequence (P19174 whole entry, looked up): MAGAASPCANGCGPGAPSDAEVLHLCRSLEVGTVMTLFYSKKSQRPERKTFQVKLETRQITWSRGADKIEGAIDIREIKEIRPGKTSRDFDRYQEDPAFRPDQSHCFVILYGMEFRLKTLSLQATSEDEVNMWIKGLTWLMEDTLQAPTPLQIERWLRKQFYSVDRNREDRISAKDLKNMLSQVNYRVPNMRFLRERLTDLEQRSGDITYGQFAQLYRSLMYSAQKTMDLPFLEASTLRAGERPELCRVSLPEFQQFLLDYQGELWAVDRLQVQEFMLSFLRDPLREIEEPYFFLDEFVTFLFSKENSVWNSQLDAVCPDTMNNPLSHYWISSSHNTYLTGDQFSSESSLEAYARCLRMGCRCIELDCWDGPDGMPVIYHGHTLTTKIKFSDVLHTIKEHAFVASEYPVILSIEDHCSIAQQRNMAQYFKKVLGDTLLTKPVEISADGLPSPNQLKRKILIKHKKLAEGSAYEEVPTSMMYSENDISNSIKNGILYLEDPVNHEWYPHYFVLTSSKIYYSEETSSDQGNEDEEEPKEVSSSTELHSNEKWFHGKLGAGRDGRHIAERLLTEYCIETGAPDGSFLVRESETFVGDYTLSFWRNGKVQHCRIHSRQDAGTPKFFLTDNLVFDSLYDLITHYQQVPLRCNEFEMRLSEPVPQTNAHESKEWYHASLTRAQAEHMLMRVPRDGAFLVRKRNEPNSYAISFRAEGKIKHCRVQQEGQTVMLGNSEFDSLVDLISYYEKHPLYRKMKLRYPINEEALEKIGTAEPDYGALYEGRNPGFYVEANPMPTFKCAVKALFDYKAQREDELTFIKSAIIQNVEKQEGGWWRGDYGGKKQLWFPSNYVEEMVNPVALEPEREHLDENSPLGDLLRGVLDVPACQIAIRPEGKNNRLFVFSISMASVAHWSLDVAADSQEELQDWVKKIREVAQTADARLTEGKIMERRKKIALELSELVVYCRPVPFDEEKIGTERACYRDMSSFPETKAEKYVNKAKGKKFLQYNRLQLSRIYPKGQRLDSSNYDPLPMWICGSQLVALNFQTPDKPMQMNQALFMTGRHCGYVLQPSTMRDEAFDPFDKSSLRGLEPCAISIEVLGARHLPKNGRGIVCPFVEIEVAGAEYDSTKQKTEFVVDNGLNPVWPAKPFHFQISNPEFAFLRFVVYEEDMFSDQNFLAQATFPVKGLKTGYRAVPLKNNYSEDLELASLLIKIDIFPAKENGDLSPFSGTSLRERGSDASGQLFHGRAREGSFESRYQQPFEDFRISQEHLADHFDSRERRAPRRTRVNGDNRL
The depositor's hits bear a star; · = no result given. Shown are actives, neighbours in structure and some others; about 3% of the full set was active somewhere.

SMILES	proKLK7 act	Tn7 DDE FP	DDE Tn6 FP inh	NRP1-CendR mod	PLCb3 inh	PLCg1 inh
O=S1(=O)CCOC[C@H](Cc2ccccc2)N1Cc1ccc(Cl)cc1	0.5	6.9	4.5	29.2*	2.3	3.6
NS(=O)(=O)c1ccc(N/N=C/c2ccccc2C(=O)O)c([N+](=O)[O-])c1	0.1	3.6	-5.7	-2.5	6.7	4.7
Cc1cccc(NS(=O)(=O)c2cccs2)c1	0.0	2.6	0.5	36.3*	4.0	0.4
Cc1cccc(Cl)c1NC(=O)N(C)c1ccccc1	-0.3	-0.5	-9.1	·	4.6	11.7*
CC(C)(C)c1ccc(CNc2ccc([N+](=O)[O-])cn2)cc1	0.3	-5.8	2.7	31.8*	4.6	2.0
O=C(Cc1cccs1)NC1CCCCN(Cc2cccc(Cl)c2)C1=O (stereo unspecified)	-0.2	-1.0	-6.2	·	-2.2	-1.0
COC(=O)[C@@H](CC(C)C)CP(=O)(OC)[C@@H](C)NC(=O)OCc1ccccc1 (stereo partly specified)	0.1	1.7	0.5	·	-0.4	-1.4
CCNC(=O)C1(C)CCCN(Cc2ccccc2-c2ccccc2)C1 (stereo unspecified)	0.5	5.9	2.8	22.7*	0.7	-2.6
CCOc1ccc(CCNS(=O)(=O)c2cn(C)cn2)cc1OCC	-0.5	-1.5	6.3	6.6	-11.8	-2.2
CCOC(=O)c1sc(-c2ccc(F)cc2)cc1N	-0.2	9.2	3.1	3.5	-32.4	-18.7
COC(=O)[C@]12C[C@H](CC(=O)N3CCOCC3)C(=O)N(Cc3ccco3)C1=C[C@H](C(C)C)O[C@@H]2C1CC1	0.0	-4.7	-1.2	·	-0.3	2.2
CC(=O)Nc1ccc2ccccc2c1	·	·	·	-6.0	·	·
Clc1ccc(CN2CCC(Cc3ccccc3)CC2)cc1	0.4	-4.3	-7.6	10.3	5.9	10.8*
COc1ccc(Oc2coc3cc(OC(=O)N4CCOCC4)ccc3c2=O)cc1	0.2	-1.5	-1.5	-11.4	2.4	-2.9
CCOc1ccccc1N1C(=O)CC(N(O)c2ccccc2)C1=O (stereo unspecified)	67.4*	2.1	3.0	1.0	0.9	-0.4
Nc1ccc(N2CCN(CCCCN3C(=O)C4CCCN4C3=O)CC2)cc1 (stereo unspecified)	0.5	1.0	50.4*	-5.5	-12.5	-9.9
O=C(c1cc(Cl)cc(Cl)c1)N1CC[C@H]2[C@H](CCCN2Cc2cc(F)cc(F)c2)C1	0.1	6.0	-9.5	·	0.3	-1.5
C[C@H]1CCCC(=O)N[C@@H](c2ccccc2)[C@@H](C)CCCC(=O)N[C@H]1c1ccccc1	-0.3	1.5	-4.5	·	2.4	0.2
CC(C)C[C@@H](COc1ccccc1)N1CCN(CCc2ccccc2)CCC1=O	0.5	-4.5	9.4	36.4*	-1.3	1.7
Cc1cn([C@H]2C[C@H](O)[C@@H](CCC(=O)NCCCn3ccnc3)O2)c(=O)[nH]c1=O	0.1	-3.4	-0.1	31.3*	1.8	-0.2
Cc1ccc(S(=O)(=O)/N=C2\SC(CC(=O)Nc3ccc(F)cc3)C(=O)N2c2ccccc2)cc1 (stereo unspecified)	0.6	8.8	5.9	-0.6	10.7*	6.8
Cc1ccc(C(=O)NCCN2C3=NC[C@H](C)N3C[C@H]2Cc2ccc(O)cc2)cc1Br	0.2	-2.0	1.9	25.1*	0.3	3.5
CCOC(=O)[C@]12CCCC=C1N(Cc1ccco1)C(=O)[C@H](CC(=O)N1CCCCC1)C2	0.4	-2.2	-3.3	0.0	0.7	0.1
COc1ccc(/C=N/Nc2nc(C)c([N+](=O)[O-])c(N(C)c3ccccc3)n2)cc1OC	0.1	-6.6	-5.4	28.3*	-0.9	2.0
CS(=O)(=O)c1ccc(C(=O)OCC#CCSc2nnc(-c3cccc4ccccc34)o2)cc1	·	4.4	-3.4	·	-5.5	-5.1
SMILES	proKLK7 act	Tn7 DDE FP	DDE Tn6 FP inh	NRP1-CendR mod	PLCb3 inh	PLCg1 inh
Cc1ccnc(NC(=O)COc2ccc3oc4c(c3c2)CCCC4)c1	0.2	0.0	-1.9	44.2*	-4.6	-3.3
COC(=O)C1N[C@@H]([C@@H](NC(=O)COc2ccccc2)C(=O)NCc2ccccc2)SC1(C)C (stereo partly specified)	0.0	3.3	-4.8	31.6*	0.5	-0.5
COC(=O)c1cc2c(-c3ccccc3)c(C)c3ccccn3c-2c1C(=O)OC	1.4	11.0	4.5	-14.6	-64.1	-42.9
COC(=O)C1CN(Cc2cn(Cc3ccc(OC)cc3)nn2)CCS(=O)(=O)N1Cc1ccc(Cl)cc1 (stereo unspecified)	0.4	0.2	4.2	·	0.2	0.3
O=C(c1n[nH]c2ccccc12)N1CCN(S(=O)(=O)c2ccc3ccccc3c2)CC1	0.5	4.2	-10.0	47.4*	-1.2	-4.9
COCCCNC(=O)C[C@H]1C(=O)N(Cc2ccc(OC)cc2)C2=CCCCC[C@@]21C(=O)OC	-0.3	-12.1	11.3	·	3.0	7.0
O=C1NC(c2cccc3ccccc23)Nc2ccccc21 (stereo unspecified)	3.4	5.4	0.6	13.5	-81.4	-63.8
CC(C)c1cc(C(C)C)c(S(=O)(=O)N2CCC(C(=O)NCC3COCCO3)CC2)c(C(C)C)c1 (stereo unspecified)	0.1	6.0	-1.9	·	0.0	-3.0
O=C(N[C@H](Cc1ccccc1)C(=O)NCC1CCCO1)[C@H]1O[C@@H](n2ccc(=O)[nH]c2=O)[C@H](O)[C@@H]1O (stereo partly specified)	0.4	10.1	-8.6	·	5.2	7.2
CCOC(=O)C1(Cc2ccccc2)CCN(Cc2cccn2-c2nccs2)CC1	0.2	-6.6	-0.3	33.0*	5.6	2.3
Cc1ccc(S(=O)(=O)N2Cc3ccccc3CC2C(=O)Nn2cnnc2)cc1 (stereo unspecified)	0.3	-2.5	-10.8	11.7	0.1	-0.4
Cc1ccccc1CN1CCCCC(NC(=O)Cc2cccs2)C1=O (stereo unspecified)	-0.1	4.3	7.2	·	5.4	3.7
CCC1(c2ccc(OC)cc2)NC(=O)N(CC(=O)NC2CCCCC2C)C1=O (stereo unspecified)	1.0	0.9	-0.9	22.8*	-6.3	1.1
CCN(CC)S(=O)(=O)c1ccc(N=NC2=C(O)CC(C)(C)CC2=O)cc1	-0.1	2.0	-10.4	10.1	6.1	7.9
CCOC(=O)c1sc(-c2ccc(OC)cc2)cc1N	0.5	5.8	-2.7	26.3*	-53.1	-34.4
CC(=O)N1CCN(c2ccc(NC(=O)c3cc4ccccc4o3)cc2)CC1	-0.3	6.2	4.3	-3.0	-7.9	2.0
O=C(COC(=O)c1ccccn1)c1ccc([N+](=O)[O-])cc1	-0.3	-2.9	-6.9	22.2*	-3.1	2.4
CCOC(=O)c1cccc(NC(=O)CN(C)S(=O)(=O)c2ccc(Cl)s2)c1	-0.1	5.4	-1.3	·	0.4	-1.8
COc1cc(C)cc(C(=O)O)c1C1=C(O)c2cccc(O)c2C(=O)C1=O	0.4	-6.0	1.2	27.8*	-11.6	-4.2
O=C(Nc1cccc(S(=O)(=O)N2CCOCC2)c1)C1=NN(c2ccccc2)C(=O)CC1	-0.6	2.9	-6.2	26.6*	-5.6	-2.4
